From PubChem BioAssay
TRPC4 agonist: TRPC4 (mouse) channel activation; Q9QUQ5; B-score at 10 µM; HEK293 TRPC4beta/mu-opioid, Fluo4 calcium fluorescence; active compounds read high; 310,000 tested, 0.49% active; AID 2237;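 active means B-score above 5 SD of library B-scores, and initial fluorescence ratio not above library mean plus 5 SD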;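 further: positive B-score marks a calcium rise read as TRPC4 activation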
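System – HEK293 cells stably co-expressing mouse TRPC4beta and mu-opioid receptor · Signal – Fluo4 calcium-sensitive dye fluorescence, kinetic, 1 Hz baseline · Benchmarks – buffer (low) and maximal DAMGO (high) · Read-out – B score of integrated fluorescence ratio per well · Incubation – dye loading 45 min room temperature, 110 s kinetic read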
TRPC4 PAM: TRPC4 (mouse) allosteric potentiation; B-score at 10 µM; HEK293 TRPC4beta/mu-opioid, DAMGO EC20, Fluo-4 Ca2+ flux; active compounds read high; AID 2227; 310,000 tested, 0.42% active;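 active means B-score of calcium response area above 5 SD of library B-scores, with initial fluorescence ratio within 5 SD of library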
Kir21 block: Kir2.1 (mouse) channel inhibition. P35561. HEK293-Kir2.1, FluxOR thallium flux fluorescence; active compounds read low. B-score at 10 µM. 310,000 tested, 0.85% active;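 active means fluorescence ratio B-score at or below minus 3 SD of library scores, with starting-brightness B-score within 2 SD, cut at about -4.2 in these data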;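 further: channel flux triggered by added potassium and thallium sulfate stimulus; B-score of peak minus minimum fluorescence over baseline after thallium stimulus; more negative B-score means stronger Kir2.1 block with less thallium influx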
TRPC4 block: TRPC4 (mouse) channel inhibition | AID 2247 | 300,000 tested, 0.39% active | Q9QUQ5 | HEK293 TRPC4beta/mu-opioid, DAMGO-evoked Fluo4 calcium flux; active compounds read low | B-score at 10 µM;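 active means B-score over 3 SD under the library average, no early fluorescence shift, positive overall ratio signal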
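Material: HEK293 cells with stable TRPC4beta plus mu-opioid receptor expression; probe or stimulus: DAMGO in two steps, submaximal then maximal; technique: Fluo4 calcium fluorescence by kinetic imaging, 5 s 1 Hz baseline; measure: integrated fluorescence ratio relative to baseline, converted to per-well B score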
TRPC6 act: activators of mouse TRPC6 channel | HEK293-TRPC6 membrane potential dye fluorescence; active compounds read high | B-score at 10 µM | 310,000 tested, 0.13% active | AID 2550;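 active means B-score of the integrated fluorescence ratio above library mean plus 3 SD, and starting fluorescence ratio within library mean plus 5 SD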;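 further: higher score means more depolarization so channel activation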
TRPC6 inh: mouse TRPC6 channel inhibition; Q61143; HEK293-TRPC6, membrane potential dye, ACh-evoked depolarization; active compounds read low; B-score at 10 µM; 310,000 tested, 1.1% active; AID 2553;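 active means B-score under library mean minus 3 SD, initial fluorescence not abnormally high, positive integrated signal ratio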;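 further: B-score derived from integrated fluorescence ratio over the kinetic read; more negative B-score means stronger inhibition of depolarization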
Large screens that a line does not name were inactive. Compounds with a hit are over-represented: about 2.9% of the library has one in this group of screens.

O=c1[nH]c2cc3c(cc2cc1C(c1nnnn1CC1CCCO1)N1CCCCCC1)OCCO3 (stereo unspecified)	none
Cc1oc(-c2ccoc2)nc1CN(Cc1ccccc1)CC1CC1	TRPC4 block -9
CC(C)NC(=O)c1ccccc1NC(=O)CN(c1ccc2c(c1)OCO2)S(C)(=O)=O	none
Cc1ccc(C)c(N(CC(=O)N/N=C/c2ccc(-c3ccc([N+](=O)[O-])cc3)o2)S(=O)(=O)c2ccccc2)c1	none
CCCCCn1c(NCc2ccco2)nc2ccccc21	Kir21 block -4.48
CC(Oc1ccc(Cl)cc1Cl)C(=O)N(C)c1ccccc1 (stereo unspecified)	Kir21 block -6.4
O=C(CN1CCN(S(=O)(=O)c2ccc(Br)cc2)CC1)N/N=C/c1ccncc1	TRPC4 PAM 15
COc1ccc(C[C@H]2CN3C(=NC[C@@H]3C(C)C)N2CCNC(=O)CCC2CCCCC2)cc1	Kir21 block -6.3
N#Cc1c(-c2ccccc2)cc(-c2ccccc2)nc1SCCC(=O)O	none
C=CCn1cccc(C(=O)Nc2ccc(N(C)C)cc2)c1=O	none
CCn1c2ccccc2c2cc(Nc3cc(C)nc4ncnn34)ccc21	Kir21 block -7.6
COc1ccc(C[C@H]2CN3C(=NC[C@@H]3Cc3ccccc3)N2CCNC(=O)CCC2CCCCC2)cc1	TRPC4 agonist 60, Kir21 block -11
CCOC(=O)c1c(NC(=O)COC(=O)CC(NC(C)=O)c2ccccc2)sc(C(=O)NC)c1C (stereo unspecified)	none
CCCCCc1ccc(OCCC[n+]2ccccc2)c(CCCCC)c1	none
O=C(C[n+]1cccc(CNC(=O)c2ccc(OC(F)F)cc2)c1)Nc1ccc(SC(F)F)cc1	TRPC4 block -7
Cc1ccc(S(=O)(=O)Nc2cccc(C(=O)NCC(c3ccccc3)N(C)C)c2)cc1F (stereo unspecified)	TRPC4 agonist 66, TRPC4 block -10
O=C(COC(=O)c1ccccc1NCCO)NCc1cccs1	none
Cc1ccc(S(=O)(=O)Nc2cccc(C(=O)NCC(c3ccco3)N(C)C)c2)cc1F (stereo unspecified)	none
COc1ccccc1N1CCN(C2CCCN(C(=O)CCN3CCCCO3)C2)CC1 (stereo unspecified)	none
COc1ccc(C2Nc3ccccc3C(=O)N2Cc2ccco2)cc1COc1ccccc1F (stereo unspecified)	none
CC(C)n1nnc2c(=O)oc3ccccc3c21	none
CCCCNC(=O)N1CCOCCOCCN(C(=O)NCCCC)CCOCCOCC1	none
NS(=O)(=O)c1ccc(Oc2ccc(S(N)(=O)=O)cc2)cc1	TRPC4 PAM 96
C=CCn1c(CSCc2ccc(Cl)cc2)nnc1SCC(=O)NCc1ccccc1	Kir21 block -4.8
CC(Oc1ccccc1)c1ccnn1S(=O)(=O)c1ccccc1 (stereo unspecified)	Kir21 block -8.6
O=C(c1cccc(Cl)c1)N(Cc1cccs1)C1CCS(=O)(=O)C1 (stereo unspecified)	none
CCCS(=O)(=O)c1c(S(=O)(=O)CCC)c2cnccn2c1C(=O)c1ccc(Cl)cc1	TRPC4 PAM 12
CC12CN3CC(C)(CN(C1)C3c1ccc(Cl)cc1Cl)C2O (stereo unspecified)	TRPC4 agonist 48, TRPC4 block -6
CCOc1ccccc1N1CCN(Cc2ccco2)CC1	none
CN(Cc1ccsc1)C(=O)Cn1cc(Br)ccc1=O	none
CCc1ccc(S(=O)(=O)/N=C2\C=C(Nc3cccc(C(=O)O)c3)C(=O)c3ccccc32)cc1	TRPC4 block -8
CC1=C(C(=O)OCCc2ccccc2)C(c2ccsc2)NC(=O)N1C (stereo unspecified)	Kir21 block -5.6
CCN(c1ccccc1)S(=O)(=O)c1ccc(C(=O)N(CCCN(C)C)c2nc3cc4c(cc3s2)OCO4)cc1	TRPC4 agonist 168
CCOC(=O)c1ccc(NC(=O)Oc2ccccc2)cc1	none
CCOc1ccc(CC(=O)N/N=C/c2cccnc2)cc1OCC	none
O=C(COC(=O)c1cc[n+]([O-])cc1)Nc1ccc(Cl)cc1C(F)(F)F	none
O=C(N/N=C/c1ccc[nH]1)c1cccc([N+](=O)[O-])c1	none
CN(C)NC(=O)c1ccsc1NC(=O)c1ccc(S(=O)(=O)N(C)C)cc1	none
c1coc(CNc2nc(N3CCCCC3)nc3ccccc23)c1	Kir21 block -4.6
S=c1[nH]nc(COc2ccc(Cl)cc2Cl)n1-c1ccccc1	TRPC4 agonist 54
O=c1[nH]nc(N2CCOCC2)c(=O)[nH]1	none
O=C(N/N=C/c1ccccc1F)NC1CCCCC1	TRPC4 agonist 177, TRPC4 PAM 21
